Active and inactive are the calls of the source. The calls are words filed in the database; no cut-off is given here.
What was measured:
Homo sapiens [1] = organism: Homo sapiens; test: Destabilization of microtubule network in human MCF7 cells at 8 nM after 24 hrs by fluorescence microscopic analysis; assay type: cell-based
MDA-MB-231 [2] = test: Cell cycle arrest in human MDA-MB-231 cells assessed as accumulation at G2/M phase at 8 nM after 24 hrs by DAPI-staining based FACS analysis (reference value: 15.5%); assay type: functional
MDA-MB-468 [3] = test: Cell cycle arrest in human MDA-MB-468 cells assessed as accumulation at G0/G1 phase at 8 nM after 24 hrs by DAPI-staining based FACS analysis (reference value: 63.3%); assay type: functional
MCF7 = test: Cell cycle arrest in human MCF7 cells assessed as accumulation at G2/M phase at 8 nM after 24 hrs by DAPI-staining based FACS analysis (reference value: 22.3%); assay type: functional
MDA-MB-468 [4] = test: Cell cycle arrest in human MDA-MB-468 cells assessed as accumulation at G2/M phase at 50 nM after 24 hrs by DAPI-staining based FACS analysis (reference value: 19.5%); assay type: functional
Chorioallantoic membrane = test: Toxicity in chicken chorioallantoic membrane implanted with CYP1A1 transfected human HT1080 cells at 1 ug/egg, iv administered on day 11 post implantation measured on day 17; assay type: organism-based, Gallus gallus; conditions: in vivo
Procedure, shortened: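 Fertilized chicken eggs bearing CYP1A1-transfected HT-1080 tumors on the CAM. On day 11, drug (40 mM DMSO stock) diluted in cremophor/EtOH/PBS 6.25/6.25/87.5, final DMSO < 0.5%. Given iv in 100 µL to 10–12 eggs per group. Embryos killed on day 17, tumor wet weight recorded, deaths and toxicity signs scored. Two independent experiments, 20–24 eggs in total.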

CYP1A1 mRNA = test: Upregulation of CYP1A1 mRNA expression in human MCF7 cells at 10 nM after 18 hrs by quantitative PCR analysis relative to control; assay type: ADME, cell-based; conditions: read-out: FC
Procedure, shortened: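 MCF7 cells exposed to 10 nM drug for 18 and 24 h. RNA extracted with TriReagent, reverse-transcribed with M-MuLV, random hexamers and oligo(dT). 4 ng cDNA run in quadruplicate with SYBR Green, 40 cycles at 95 °C/60 °C. Relative expression by the 2^-ΔΔCt method, normalized to ACTB and B2M.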

MDA-MB-468 [5] = test: Cytotoxicity against human MDA-MB-468 cells after 72 hrs in presence of CYP1A1 inhibitor quercetin by SRB assay; assay type: functional, cell-based
Procedure, shortened: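 MDA-MB-468 cells (5.0 x 10^3/well) seeded and incubated 24 h. Drug freshly dissolved in DMSO, given at 0.75 to 1.0 x 10^5 nM, together with subtoxic CYP inhibitor, for 72 h. Cells fixed with cold 10% TCA and stained with 0.1% sulforhodamine B. Bound dye taken up in 10 mM Tris, absorbance read at 530-565 nm. At least two experiments, triplicate cultures.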

Homo sapiens [6] = organism: Homo sapiens; test: Destabilization of microtubule network in human MDA-MB-468 cells at 50 nM after 24 hrs by fluorescence microscopic analysis; assay type: cell-based
MDA-MB-231 [7] = test: Cell cycle arrest in human MDA-MB-231 cells assessed as accumulation at S phase at 50 nM after 24 hrs by DAPI-staining based FACS analysis (reference value: 9.7%); assay type: functional
MDA-MB-468 [8] = test: Cell cycle arrest in human MDA-MB-468 cells assessed as accumulation at S phase at 50 nM after 24 hrs by DAPI-staining based FACS analysis (reference value: 17%); assay type: functional

Compound	Activity (Homo sapiens [1])	Activity (MDA-MB-231 [2])	Activity (MDA-MB-468 [3])	Activity (MCF7)	Activity (MDA-MB-468 [4])	Activity (Chorioallantoic membrane)	fold induction at 18 h, 0.01 µM (CYP1A1 mRNA)	Activity (MDA-MB-468 [5])	Activity (Homo sapiens [6])	Activity (MDA-MB-231 [7])	Activity (MDA-MB-468 [8])
COc1cc(OS(=O)(=O)c2ccc(N3CCNC3=O)cc2)cc(OC)c1OC	Active	76.6%	10.6%	44.1%	–	–	–	–	–	–	–
CCCCN1CCN(c2ccc(S(=O)(=O)Oc3cc(OC)c(OC)c(OC)c3)cc2)C1=O	–	–	–	–	70.5%	Non-Toxic	2	inactive	Active	9.2%	15%
